tolC growth inh: growth inhibitors of E. coli BW25113 tolC mutant | AID 573 | growth inhibition, % at 10 µM (by protocol) | 65,000 tested, 2.2% active | OD615;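 active = growth inhibition at or above a cutoff equal to the mean over every tested compound plus 3 SD, cut at about 60% in these data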;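 also: growth measured after 20 h incubation at 37 °C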
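Test system: tolC-deleted E. coli BW25113; medium: LB with kanamycin 50 µg/mL; compound: single-point testing at 10 µM; incubation: 20 h compound exposure of bacteria at 37 °C; signal: OD at 615 nm; evaluation: growth inhibition in percent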
Ecoli WT expand: growth inhibitors of E. coli BW25113 wild type | OD600 absorbance | growth inhibition, % at 100 µM | 98,000 tested, 0.15% active | AID 710;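 active = growth inhibition above about 50% at one test dose, limit read from the data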;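 also: growth measured after 20 h incubation at 37 °C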
EphB4 antag: blocks human EphB4 binding to ephrin-B2; 97,000 tested, 0.15% active; P54760; inhibition, % at 7 µM; EphB4 LBD / TNYL-RAW-Alexa532 peptide, fluorescence polarization;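 active = inhibition above the screen-wide mean inhibition plus 3 SD, cut at about 15% in these data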;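 also: 0% = DMSO wells and 100% = excess unlabeled TNYL-RAW peptide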
Target sequence (P54760 whole entry, looked up, the tested form may be a part): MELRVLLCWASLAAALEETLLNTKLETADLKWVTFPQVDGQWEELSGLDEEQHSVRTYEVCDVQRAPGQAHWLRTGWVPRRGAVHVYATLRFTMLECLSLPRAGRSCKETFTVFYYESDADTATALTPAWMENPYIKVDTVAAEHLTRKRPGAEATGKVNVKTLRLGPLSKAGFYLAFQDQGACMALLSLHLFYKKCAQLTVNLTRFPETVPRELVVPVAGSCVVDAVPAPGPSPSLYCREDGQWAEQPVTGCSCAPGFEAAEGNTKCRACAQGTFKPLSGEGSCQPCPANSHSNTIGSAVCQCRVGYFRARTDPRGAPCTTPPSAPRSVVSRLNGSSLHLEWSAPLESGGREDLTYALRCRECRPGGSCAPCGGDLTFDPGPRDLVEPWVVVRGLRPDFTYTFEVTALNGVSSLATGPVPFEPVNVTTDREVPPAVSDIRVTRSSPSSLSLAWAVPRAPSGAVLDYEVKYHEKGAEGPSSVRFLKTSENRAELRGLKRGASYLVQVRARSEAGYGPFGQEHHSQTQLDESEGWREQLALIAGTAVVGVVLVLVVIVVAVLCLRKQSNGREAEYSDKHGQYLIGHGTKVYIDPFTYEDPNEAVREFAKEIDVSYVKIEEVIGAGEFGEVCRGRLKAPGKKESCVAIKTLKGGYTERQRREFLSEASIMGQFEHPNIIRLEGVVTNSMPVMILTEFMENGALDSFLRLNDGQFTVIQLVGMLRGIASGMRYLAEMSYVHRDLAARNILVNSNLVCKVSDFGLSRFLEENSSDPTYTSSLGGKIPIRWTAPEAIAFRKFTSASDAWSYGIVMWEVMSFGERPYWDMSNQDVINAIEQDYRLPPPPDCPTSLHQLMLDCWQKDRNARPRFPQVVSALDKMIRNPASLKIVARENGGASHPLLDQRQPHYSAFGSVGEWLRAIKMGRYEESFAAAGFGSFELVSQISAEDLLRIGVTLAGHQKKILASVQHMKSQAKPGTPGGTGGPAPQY
PostGolgi ctrl: growth of the yeast control strain, post-Golgi counter-screen; efflux-deficient yeast background strain, growth absorbance A615, 16 h; 98,000 tested, 5% active; inhibition, % at 10 µM
PostGolgi yeast: growth inhibition of a yeast mutant, post-Golgi transport screen; post-Golgi transport phenotypic cell assay; inhibition, % at 10 µM; 98,000 tested, 0.9% active;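 also: yeast cells grown in 1536-well plates; yeast grown about 18 h at 30C before absorbance read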
An asterisk follows results filed as active; x = not tested or not shown. This is a sample that favours compounds with a hit; in the whole collection about 6% have one here. Rule as the data show it, unless noted: active = inhibition above about 30%; inactive = the rest.

SMILES | tolC growth inh | Ecoli WT expand | EphB4 antag | PostGolgi ctrl | PostGolgi yeast
CC(c1ccccc1)N1CC(C(=O)N2CCN(c3ccc(F)cc3)CC2)CC1=O (centres undefined) | x | 7 | 9 | 6 | 8
O=C(Nc1nc(-c2ccccn2)cs1)c1ncc(Cl)c(Cl)c1Cl | x | 0 | 2 | 39* | 82*
CCCCC1(Cc2cccc([N+](=O)[O-])c2)C(=O)N(c2ccccc2)N(c2ccccc2)C1=O | x | -12 | 5 | 21 | 2
COc1ccc(N2CC(C(=O)O)CC2=O)cc1 (centres undefined) | x | x | 2 | x | x
COc1cccc(N2CCN(c3ncnc4c3[nH]c3ccccc34)CC2C)c1 (centres undefined) | 2 | -14 | x | 44* | 7
CCN(CC(O)Cn1c2ccccc2c2ccccc21)S(=O)(=O)c1ccc(C)cc1 (centres undefined) | x | -17 | 7 | 55* | -3
Cc1ccnc(SCC(=O)n2c3c(c4ccccc42)CC(C)CC3)n1 (centres undefined) | x | -2 | -2 | 35* | -5
CC(C)(C)c1ccc(OCCNC(=O)c2ncn[nH]2)cc1 | x | 4 | -1 | 3 | 13
N#CCC(CNc1ncc(C(F)(F)F)cc1Cl)OC(=O)c1ccc(Cl)cc1Cl (centres undefined) | x | -8 | -2 | 25 | 10
CCn1c(=O)cc(SCC(=O)N2CCN(c3ccccc3F)CC2)c2ccccc21 | x | -2 | 6 | 13 | 10
CCOC(=O)N1CCC(N2Cc3cccc(C(=O)Nc4ccc(F)cc4)c3C2=O)CC1 | x | -6 | -3 | 9 | -6
CCc1c(C#N)c(SCCC(=O)Nc2ccc(OC)cc2)nc2c1C(=O)CC(C)(C)C2 | x | -12 | 1 | 5 | -3
Cc1ccc(C)c(NC(=O)c2nnn(Cc3ccccc3)c2N)c1 | 8 | -13 | 5 | 26 | 2
Fc1ccccc1Nc1nc2ccccc2n2nnnc12 | x | -4 | -1 | 51* | 3
Cc1cccc(N2CCN(C(=O)Cc3c(C(=O)O)[nH]c4ccc(Cl)cc34)CC2)c1C | 87* | 0 | 2 | 4 | 5
Cc1nc2c(C#N)c(C)[nH]n2c(=O)c1Cc1ccccc1 | x | -14 | 1 | 37* | 10
CC1=CC(C)(C)Nc2ccc(OC(=O)CN3C(=O)c4cccc5cccc(c45)C3=O)cc21 | x | -3 | 0 | -8 | 33*
COc1ccccc1C(=O)Nc1nnc(-c2ccc3c(c2)CCCC3)o1 | 98* | -10 | -3 | 27 | 15
CCSCC1COC(c2cccn2Cc2ccc(C)cc2)=N1 (centres undefined) | 61* | 2 | -2 | 17 | 4
CCC(C)c1ccc2oc(-c3ccc(NC(=O)Cn4cnc5c(=O)n(C)c(=O)n(C)c54)cc3)nc2c1 (centres undefined) | -9 | -10 | -4 | 76* | -17
Cc1ccc(OCC(=O)Nc2ccccc2N2CCOCC2)c(C)c1 | x | 6 | 5 | 7 | 9
C=CCn1c(N)c(C(=O)OC(C)CC)c2nc3ccccc3nc21 (centres undefined) | 22 | 0 | -2 | 38* | -2
O=C(NCc1ccccc1)c1ccc(-c2ccc(F)cc2)o1 | x | 3 | -2 | 31* | 0
O=C(Nc1nc(-c2ccccn2)cs1)c1ccc(Cl)s1 | 100* | 11 | x | 24 | 37*
COc1cc(Br)cc(CN2CCN(C/C=C/c3ccccc3)CC2)c1O | 49 | 12 | 5 | 16 | 19
SMILES | tolC growth inh | Ecoli WT expand | EphB4 antag | PostGolgi ctrl | PostGolgi yeast
CC1CN(S(=O)(=O)c2ccc(C(=O)Nc3nnc(-c4ccc5c(c4)CCCC5)o3)cc2)CC(C)O1 (centres undefined) | 97* | 4 | 5 | 21 | -2
CCN(CC(=O)Nc1ccc([N+](=O)[O-])cc1OC)c1ccccc1 | x | -8 | 2 | 11 | -2
CCCCC(O)(CCN1CCOCC1)c1ccc(Cl)cc1 (centres undefined) | x | 10 | 3 | -3 | 9
NC(=O)C1CCCNC1 (centres undefined) | -8 | x | x | x | x
COc1ccccc1C(=O)Oc1ccc(C(C)C)cc1 | x | 0 | -2 | 39* | 0
Cn1c(NC(=O)CCc2ccccc2)cc(=O)n(C)c1=O | 2 | 2 | -1 | 36* | -5
CCN(CC)S(=O)(=O)c1ccc(C)c(NC(=O)COC(=O)c2ccc(C)c(S(=O)(=O)N3CCOCC3)c2)c1 | x | -4 | -3 | -2 | -1
Cc1ccc(-c2nnc(N3CCN(c4ccccn4)CC3)c3ccccc23)cc1 | 100* | -4 | -21 | 57* | 0
Cn1c(=O)[nH]c(=O)c2c1nc(N1CCC(Cc3ccccc3)CC1)n2Cc1ccccc1 | 7 | -3 | 5 | 2 | 19
COc1ccc(-c2cnc(N)n2CC2CCCO2)cc1 (centres undefined) | 64* | 14 | 5 | -2 | 10
C=CCn1c(Cc2csc(N)n2)nnc1SCC(=O)Nc1ccccc1C(F)(F)F | x | 6 | -5 | 14 | 1
Cc1cc(C)n(CC2CC(=O)N(c3ccc(C)c(Cl)c3)C2=O)n1 (centres undefined) | 6 | x | x | x | x
Cc1ccc(-n2cnc3cc(NCc4cccs4)ccc32)cc1 | x | -10 | 0 | 15 | -11
CCC1(C)OC(=O)N2CCc3c(C)[nH]c4c(C)ccc(c34)C21C (centres undefined) | 44 | 8 | -5 | 32* | -1
O=C(NN=C1CCCC1)C(=O)Nc1cccc(C(F)(F)F)c1 | x | -7 | -2 | -7 | 18
O=C(c1c(F)cccc1F)N(Cc1ccccn1)C1CC1 | x | 2 | 6 | -2 | -33
COc1ccccc1OCCSc1nnnn1-c1ccc(C)cc1 | 65* | 4 | x | 16 | 2
C=CCn1c(SCC(=O)N2CCc3ccccc3C2)nc2ccccc2c1=O | x | -18 | -1 | 49* | -6
COc1ccnc(Oc2ccccc2)c1C(=O)N/C=N/OCc1ccc(F)cc1Cl | x | -6 | -2 | 8 | -11
CN1CCN(CC(=O)N2c3ccccc3C(C)(c3ccccc3)CC2(C)C)CC1 (centres undefined) | -6 | 6 | 1 | 36* | -4
Cc1ccc2[nH]c(=O)c(CN(Cc3nnnn3Cc3ccccc3)C3CCCC3)cc2c1 | 74* | -4 | -6 | -2 | -9
COc1cc(-c2nc3cnccn3c2Nc2ccccc2)ccc1O | 3 | 3 | -3 | 20 | 7
O=S(=O)(Cc1ccc(Cl)cc1)N1CCCC1 | -4 | 8 | 2 | 21 | 2
c1cc2c(cc1C1CCCN1)OCCCO2 (centres undefined) | 6 | -3 | 0 | 14 | 8
CC(NC(=O)C(=O)NN=C1CCCCCCCCCCC1)c1ccccc1 (centres undefined) | x | -1 | 9 | -4 | -7
SMILES | tolC growth inh | Ecoli WT expand | EphB4 antag | PostGolgi ctrl | PostGolgi yeast
O=C(C1CCC1)N1CCc2cc(S(=O)(=O)NCCN3CCN(c4ccccc4F)CC3)ccc21 | 26 | -9 | -7 | 38* | -1
COc1ccc(NC(=O)N2c3ccccc3CC2C)cc1OC (centres undefined) | -4 | 0 | 3 | 10 | -1
O=C1N=C(N2CCOCC2)S/C1=C1\C(=O)N(Cc2ccccc2)c2ccc(Br)cc21 | 11 | x | x | x | x
O=C(c1cn(-c2ccccc2)nc1-c1cccs1)N1CCN(c2ccccc2)CC1 | x | -18 | -3 | 44* | -1
Cc1ccc2c(CC(=O)NC3=NCCS3)coc2c1 | 7 | 3 | -4 | 33* | -2
CCCCCn1c(=NC(C)=O)c(C#N)cc2c(=O)n3cccc(C)c3nc21 | 21 | x | x | x | x
CCOC(=O)c1cc(CC)sc1N | -9 | 15 | -7 | 30* | 0

Assay outcomes as filed in PubChem.
